By IC50 is commonly meant the concentration that gives 50% inhibition.

The values that follow come from ChEMBL document CHEMBL2029288, “Coumarin-trioxane hybrids: synthesis and evaluation as a new class of antimalarial scaffolds” (Bioorg Med Chem Lett, 2012).

In brackets after ≈: the same amount, converted by molar mass.

The first test deals with Plasmodium falciparum. In words: Antimalarial activity against chloroquine-sensitive Plasmodium falciparum 3D7 after 72 hrs by MSF assay. The test is classed as functional, organism-based. The following applies: 3D7, 72 h. The gist of the method:
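Parasites in 1% cell suspension at 0.8–1% initial parasitaemia, exposed to compounds in duplicate wells for 72 h at 37 °C under 5% CO2 in air. SYBR Green-I then added for 1 h at 37 °C; fluorescence read at excitation 485 ± 20 nm, emission 530 ± 20 nm. Signal expressed as percent of untreated controls; IC50 by logit regression. Chloroquine standard.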
On to `C=C(c1ccc(C)cc1)C1COC(c2cc(C)c3oc(=O)c(C(=O)OC)cc3c2)OO1` (centres undefined), for which the IC50 was 0.361 µg/mL (≈ 0.853 µM). In the case of `C=C(c1ccc(C)cc1)C1COC(c2cc(C)c3oc(=O)c(C(=O)OCC)cc3c2)OO1` (centres undefined), the concentration for half-maximal inhibition (IC50) was determined as 0.262 µg/mL (≈ 0.601 µM). The IC50 values of the last two compounds are within 1.5-fold of each other. On to `C=C(c1ccc(C)cc1)C1COC(c2cc(C(C)CC)c3oc(=O)c(C(=O)OC)cc3c2)OO1` (centres undefined), for which it took 0.132 µg/mL (≈ 0.284 µM) to reach half-maximal inhibition (IC50). On the same count and under the same terms, then `C=C(c1ccc(C)cc1)C1COC(c2cc(C(C)CC)c3oc(=O)c(C(=O)OCC)cc3c2)OO1` (centres undefined), with 0.0393 µg/mL (≈ 0.0821 µM); and `C=C(c1ccc(Br)cc1)C1COC(c2cc(C)c3oc(=O)c(C(=O)OC)cc3c2)OO1` (centres undefined), with 0.306 µg/mL (≈ 0.628 µM); and `C=C(c1ccc(Br)cc1)C1COC(c2cc(C)c3oc(=O)c(C(=O)OCC)cc3c2)OO1` (centres undefined), with 0.246 µg/mL (≈ 0.49 µM). On the same count and under the same terms, then `C=C(c1ccc(Br)cc1)C1COC(c2cc(C(C)CC)c3oc(=O)c(C(=O)OC)cc3c2)OO1` (centres undefined), with 0.076 µg/mL (≈ 0.144 µM). Consider `C=C(c1ccc(Br)cc1)C1COC(c2cc(C(C)CC)c3oc(=O)c(C(=O)OCC)cc3c2)OO1` (centres undefined), for which half-maximal inhibition (IC50) was put at 0.11 µg/mL (≈ 0.203 µM). Still for that read-out and setting: then `C=C(c1ccc(F)cc1)C1COC(c2cc(C)c3oc(=O)c(C(=O)OC)cc3c2)OO1` (centres undefined), with greater than 0.5 µg/mL. Still for that read-out and setting: to `C=C(c1ccc(F)cc1)C1COC(c2cc(C)c3oc(=O)c(C(=O)OCC)cc3c2)OO1` (centres undefined) belongs greater than 0.5 µg/mL; to `C=C(c1ccc(F)cc1)C1COC(c2cc(C(C)CC)c3oc(=O)c(C(=O)OC)cc3c2)OO1` (centres undefined), 0.203 µg/mL (≈ 0.433 µM); to `C=C(c1ccc(F)cc1)C1COC(c2cc(C(C)CC)c3oc(=O)c(C(=O)OCC)cc3c2)OO1` (centres undefined), 0.117 µg/mL (≈ 0.242 µM). On the same count and under the same terms, then `CO[C@H]1O[C@@H]2O[C@@]3(C)CC[C@H]4[C@H](C)CC[C@@H]([C@H]1C)[C@@]24OO3` [ARTEMETHER], with 0.0004 µg/mL (≈ 0.00134 µM).

For the next test, the system named is Plasmodium yoelii nigeriensis. As to the kind of experiment: Antimalarial activity against multi drug-resistant Plasmodium yoelii nigeriensis infected in Swiss mouse assessed as suppression in parasitemia at 96 mg/kg, po on day 4. The test is classed as functional.
Conditions: not given
The procedure, abridged:
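Peters's 4-day suppressive test in Swiss mice infected with P. yoelii nigeriensis. Compound given orally at 96 mg/kg/day for 4 days; parasitaemia suppression scored on day 4.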
For `C=C(c1ccc(C)cc1)C1COC(c2cc(C)c3oc(=O)c(C(=O)OCC)cc3c2)OO1` (centres undefined), the Activity is recorded as 41.14%.
